Reference: ChEMBL document CHEMBL1153551, “Resveratrol modulates phagocytosis of bacteria through an NF-kappaB-dependent gene program” (Antimicrob Agents Chemother, 2008)
Calls of active or inactive are those of the source.

Legend:
RAW264.7 [1] = assay: Inhibition of phagocytosis of FITC-conjugated Escherichia coli K12 in mouse RAW264.7 cells using trypan blue staining after 80 mins by flow cytometry; type: functional, cell-based
Outline: (§1)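 Serum-free THP-1 or RAW264.7 cells were treated 1 h with resveratrol, then incubated 0, 20, 40, 60 or 80 min with heat-killed FITC-E. coli at 1:100 cell:bacterium. Outer fluorescence was quenched with 0.2% trypan blue and cells fixed in 1% paraformaldehyde. Internalized fluorescence was read as flow cytometry MFI; mean and SD of triplicates.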

RAW264.7 [2] = assay: Inhibition of FSL-1-induced increase in phagocytosis of FITC-conjugated Staphylococcus aureus 209P in mouse RAW264.7 cells using trypan blue staining after 20 mins by flow cytometry; type: functional, cell-based
Outline: (§2)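 THP-1 or RAW264.7 cells (1 × 10⁶/ml) were pretreated 24 h with FSL-1 (0, 1, 10, 100 nM), washed, then given resveratrol (10, 50, 100 μM) for 1 h serum-free. Heat-killed FITC-E. coli (1:10) or FITC-S. aureus (1:100) followed. Surface fluorescence was quenched with 0.2% trypan blue and cells fixed in 1% paraformaldehyde. Flow cytometry mean fluorescence intensity, triplicates.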

THP-1 [3] = assay: Inhibition of FSL1-induced upregulation of DC-SIGN mRNA expression in human THP1 cells at 100 uM after 1 hr by RT-PCR; type: functional, cell-based
Outline: (§3)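 Serum-free THP-1 cells primed 24 h with 100 nM FSL-1 were given 100 μM resveratrol or 0.1% DMSO for 1 h. Total RNA from 5 × 10⁶ cells was reverse-transcribed with oligo(dT) and PCR-amplified for MSR1, CD36, DC-SIGN and Dectin-1 (30 cycles) with β-actin as reference (25 cycles). Products were resolved on 3% agarose with ethidium bromide.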

THP-1 [4] = assay: Inhibition of phagocytosis of FITC-conjugated Escherichia coli K12 in human THP1 cells using trypan blue staining after 40 mins by flow cytometry; type: functional, cell-based; outline: as §1
RAW264.7 [5] = assay: Inhibition of FSL-1-induced increase in phagocytosis of FITC-conjugated Escherichia coli K12 in mouse RAW264.7 cells using trypan blue staining after 20 mins by flow cytometry; type: functional, cell-based; outline: as §2
RAW264.7 [6] = assay: Inhibition of phagocytosis of FITC-conjugated Staphylococcus aureus 209P in mouse RAW264.7 cells using trypan blue staining after 20 mins by flow cytometry; type: functional, cell-based
THP-1 [7] = assay: Inhibition of phagocytosis of FITC-conjugated Escherichia coli K12 in human THP1 cells using trypan blue staining after 80 mins by flow cytometry; type: functional, cell-based; outline: as §1
THP-1 [8] = assay: Inhibition of phagocytosis of FITC-conjugated Staphylococcus aureus 209P in human THP1 cells using trypan blue staining after 80 mins by flow cytometry; type: functional, cell-based
RAW264.7 [9] = assay: Inhibition of phagocytosis of FITC-conjugated Escherichia coli K12 in mouse RAW264.7 cells using trypan blue staining after 40 mins by flow cytometry; type: functional, cell-based; outline: as §1
RAW264.7 [10] = assay: Inhibition of heat killed Escherichia coli K12-induced TNF alpha production in mouse RAW264.7 cells at 1 to 100 uM after 6 hrs by ELISA; type: functional, cell-based
Outline: (§4)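 THP-1 or RAW264.7 cells (1 × 10⁶/well, 16 h) were washed and pretreated 1 h with resveratrol. Serum-free stimulation with heat-killed E. coli or S. aureus at 1:100 followed for 0, 2, 4 or 6 h. TNF-α in supernatants (400 × g spin) was measured by ELISA: human kit for THP-1, mouse kit for RAW264.7. Triplicates.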

THP-1 [11] = assay: Inhibition of FSL-1-induced increase in phagocytosis of FITC-conjugated Staphylococcus aureus 209P in human THP1 cells using trypan blue staining after 20 mins by flow cytometry; type: functional, cell-based; outline: as §2
RAW264.7 [12] = assay: Inhibition of phagocytosis of FITC-conjugated Staphylococcus aureus 209P in mouse RAW264.7 cells using trypan blue staining after 80 mins by flow cytometry; type: functional, cell-based
HEK293 [13] = assay: Inhibition of heat killed Staphylococcus aureus 209P-induced nuclear translocation of p65 element of NF-kappaB in HEK293 cells expressing TLR2 at 100 uM pretreated for 1 hr before 6 hrs heat killed bacterial stimulation by immunostaining method; type: cell-based; conditions: Homo sapiens
Outline: (§5)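 293/TLR2 cells on poly-L-lysine coverslips were given 100 μM resveratrol or 0.1% DMSO for 1 h, then heat-killed E. coli or S. aureus (1:100) for 6 h. Cells were fixed in methanol at −20°C for 5 min and stained with rabbit anti-p65 pAb (1 μg/ml, 45 min RT), then Alexa 594 anti-rabbit IgG. Nuclear p65 was viewed by confocal microscopy.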

THP-1 [14] = assay: Inhibition of FSL-1-induced increase in phagocytosis of FITC-conjugated Escherichia coli K12 in human THP1 cells assessed as reduction in number of cells phagocytosing bacteria per cell after 1 hr by CLSM; type: functional, cell-based
Outline: (§6)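 THP-1 cells (1 × 10⁶/ml) were held 24 h with or without 100 nM FSL-1, washed, then given 100 μM resveratrol or 0.1% DMSO for 1 h. Heat-killed FITC-E. coli (1:100) was added for 1 h, cells were stained with concanavalin A, fixed in 3% paraformaldehyde and imaged by confocal microscopy. Readouts: particles per cell among 3,500 cells; % cells with bacteria per field (>100 cells), 25 fields.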

RAW264.7 [15] = assay: Inhibition of phagocytosis of FITC-conjugated Staphylococcus aureus 209P in mouse RAW264.7 cells using trypan blue staining after 40 mins by flow cytometry; type: functional, cell-based
THP-1 [16] = assay: Inhibition of phagocytosis of FITC-conjugated Escherichia coli K12 in human THP1 cells assessed as reduction in ratio of number of bacterial cells to phagocytes using trypan blue staining by flow cytometry; type: functional, cell-based
Outline: (§7)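 THP-1 or RAW264.7 cells received resveratrol for 1 h serum-free, then a range of doses of heat-killed FITC-E. coli or FITC-S. aureus. Trypan blue (0.2%) quenched bound bacteria and 1% paraformaldehyde fixed the cells. Flow cytometry MFI of internalized bacteria was plotted against bacterial dose; triplicates.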

THP-1 [17] = assay: Inhibition of phagocytosis of FITC-conjugated Staphylococcus aureus 209P in human THP1 cells assessed as reduction in ratio of number of bacterial cells to phagocytes using trypan blue staining by flow cytometry; type: functional, cell-based; outline: as §7
THP-1 [18] = assay: Inhibition of heat killed Staphylococcus aureus 209P-induced TNF alpha production in human THP1 cells at 1 to 100 uM after 6 hrs by ELISA; type: functional, cell-based; outline: as §4
THP-1 [19] = assay: Inhibition of FSL-1-induced increase in phagocytosis of FITC-conjugated Escherichia coli K12 in human THP1 cells using trypan blue staining after 20 mins by flow cytometry; type: functional, cell-based; outline: as §2
HEK293 [20] = assay: Inhibition of heat killed Escherichia coli K12-induced NF-kappaB activation in HEK293 cells expressing TLR2 pretreated for 1 hr before 6 hrs heat killed bacterial stimulation by luciferase reporter gene assay; type: cell-based; conditions: Homo sapiens
Outline: (§8)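 293/TLR2 cells (1 × 10⁵/well) were transfected with 50 ng pNF-κB-Luc, 5 ng pRL-TK and 445 ng pcDNA3. After 24 h they were pretreated 1 h with resveratrol, then stimulated 6 h serum-free with FSL-1 (1, 10, 100 nM) or heat-killed E. coli or S. aureus (1:1, 1:10, 1:100). Dual luciferase readout, triplicates.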

THP-1 [21] = assay: Inhibition of phagocytosis of FITC-conjugated Escherichia coli K12 in human THP1 cells using trypan blue staining after 60 mins by flow cytometry; type: functional, cell-based; outline: as §1
HEK293 [22] = assay: Inhibition of heat killed Staphylococcus aureus 209P-induced NF-kappaB activation in HEK293 cells expressing TLR2 pretreated for 1 hr before 6 hrs heat killed bacterial stimulation by luciferase reporter gene assay; type: cell-based; conditions: Homo sapiens; outline: as §8
THP-1 [23] = assay: Inhibition of FSL-1-induced increase in phagocytosis of FITC-conjugated Escherichia coli K12 in human THP1 cells assessed as reduction in number of phagocytosing bacteria to total number of cells after 1 hr by CLSM; type: functional, cell-based; outline: as §6
THP-1 [24] = assay: Inhibition of FSL1-induced upregulation of CD36 mRNA expression in human THP1 cells at 100 uM after 1 hr by RT-PCR; type: functional, cell-based; outline: as §3
HEK293 [25] = assay: Inhibition of DC-SIGN expression in HEK293 cells expressing DC-SIGN at 100 uM by Western blot analysis; type: functional, cell-based; conditions: Homo sapiens
Outline: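 293/DC-SIGN cells (1 × 10⁷ per 10-cm dish, DMEM complete medium, 16 h) were washed and exposed to 100 μM resveratrol for 0, 30, 60, 90 or 120 min. Lysates in SDS sample buffer with protease inhibitors were boiled and run on 10% SDS-PAGE, then blotted to nitrocellulose. Probes were anti-DC-SIGN or anti-β-actin mAb (4°C overnight), then HRP anti-mouse IgG.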

THP-1 [26] = assay: Inhibition of phagocytosis of FITC-conjugated Staphylococcus aureus 209P in human THP1 cells using trypan blue staining after 40 mins by flow cytometry; type: functional, cell-based
THP-1 [27] = assay: Inhibition of FSL1-induced upregulation of MSR1 mRNA expression in human THP1 cells at 100 uM after 1 hr by RT-PCR; type: functional, cell-based; outline: as §3
HEK293 [28] = assay: Inhibition of phagocytosis of heat killed FITC-conjugated Escherichia coli K12 in HEK293 at 100 uM by after 1 hr; type: functional, cell-based; conditions: Homo sapiens
Outline: (§9)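 293/DC-SIGN cells (5 × 10⁵/ml) were plated the day before, washed and treated 1 h with resveratrol. Heat-killed FITC-E. coli or S. aureus were added for 1 h at various cell:bacterium ratios. Trypan blue (0.2%) quenched surface fluorescence and 1% paraformaldehyde fixed the cells. Flow cytometry MFI, triplicates.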

THP-1 [29] = assay: Inhibition of FSL1-induced upregulation of dectin-1 mRNA expression in human THP1 cells at 100 uM after 1 hr by RT-PCR; type: functional, cell-based; outline: as §3
RAW264.7 [30] = assay: Inhibition of phagocytosis of FITC-conjugated Staphylococcus aureus 209P in mouse RAW264.7 cells using trypan blue staining after 60 mins by flow cytometry; type: functional, cell-based
THP-1 [31] = assay: Inhibition of heat killed Escherichia coli K12-induced TNF alpha production in human THP1 cells at 1 to 100 uM after 6 hrs by ELISA; type: functional, cell-based; outline: as §4
RAW264.7 [32] = assay: Inhibition of phagocytosis of FITC-conjugated Escherichia coli K12 in mouse RAW264.7 cells using trypan blue staining after 60 mins by flow cytometry; type: functional, cell-based; outline: as §1
RAW264.7 [33] = assay: Inhibition of heat killed Staphylococcus aureus 209P-induced TNF alpha production in mouse RAW264.7 cells at 1 to 100 uM after 6 hrs by ELISA; type: functional, cell-based; outline: as §4
RAW264.7 [34] = assay: Inhibition of phagocytosis of FITC-conjugated Staphylococcus aureus 209P in mouse RAW264.7 cells assessed as reduction in ratio of number of bacterial cells to phagocytes using trypan blue staining by flow cytometry; type: functional, cell-based; outline: as §7
HEK293 [35] = assay: Inhibition of phagocytosis of heat killed FITC-conjugated Staphylococcus aureus 209P in HEK293 at 100 uM after 1 hr; type: functional, cell-based; conditions: Homo sapiens; outline: as §9
RAW264.7 [36] = assay: Inhibition of phagocytosis of FITC-conjugated Escherichia coli K12 in mouse RAW264.7 cells using trypan blue staining after 20 mins by flow cytometry; type: functional, cell-based; outline: as §1
HEK293 [37] = assay: Inhibition of heat killed Escherichia coli K12-induced nuclear translocation of p65 element of NF-kappaB in HEK293 cells expressing TLR2 at 100 uM pretreated for 1 hr before 6 hrs heat killed bacterial stimulation by immunostaining method; type: cell-based; conditions: Homo sapiens; outline: as §5
THP-1 [38] = assay: Inhibition of phagocytosis of FITC-conjugated Staphylococcus aureus 209P in human THP1 cells using trypan blue staining after 20 mins by flow cytometry; type: functional, cell-based
THP-1 [39] = assay: Inhibition of phagocytosis of FITC-conjugated Staphylococcus aureus 209P in human THP1 cells using trypan blue staining after 60 mins by flow cytometry; type: functional, cell-based
HEK293 [40] = assay: Inhibition of FSL1-induced NF-kappaB activation in HEK293 cells expressing TLR2 pretreated for 1 hr before 6 hrs-FSL1 stimulation by luciferase reporter gene assay; type: cell-based; conditions: Homo sapiens; outline: as §8
RAW264.7 [41] = assay: Inhibition of phagocytosis of FITC-conjugated Escherichia coli K12 in mouse RAW264.7 cells assessed as reduction in ratio of number of bacterial cells to phagocytes using trypan blue staining by flow cytometry; type: functional, cell-based; outline: as §7
THP-1 [42] = assay: Inhibition of phagocytosis of FITC-conjugated Escherichia coli K12 in human THP1 cells using trypan blue staining after 20 mins by flow cytometry; type: functional, cell-based; outline: as §1

Measured: Activity

Oc1ccc(/C=C/c2cc(O)cc(O)c2)cc1
active: RAW264.7 [1] Dose-dependent effect | RAW264.7 [2] Dose-dependent effect | THP-1 [3] | THP-1 [4] Dose-dependent effect | RAW264.7 [5] Dose-dependent effect | RAW264.7 [6] Dose-dependent effect | THP-1 [7] Dose-dependent effect | THP-1 [8] Dose-dependent effect | RAW264.7 [9] Dose-dependent effect | RAW264.7 [10] | THP-1 [11] Dose-dependent effect | RAW264.7 [12] Dose-dependent effect | HEK293 [13] | THP-1 [14] | RAW264.7 [15] Dose-dependent effect | THP-1 [16] | THP-1 [17] | THP-1 [18] | THP-1 [19] Dose-dependent effect | HEK293 [20] | THP-1 [21] Dose-dependent effect | HEK293 [22] | THP-1 [23] | THP-1 [24] | HEK293 [25] | THP-1 [26] Dose-dependent effect | THP-1 [27] | HEK293 [28] Dose-dependent effect | THP-1 [29] | RAW264.7 [30] Dose-dependent effect | THP-1 [31] | RAW264.7 [32] Dose-dependent effect | RAW264.7 [33] | RAW264.7 [34] | HEK293 [35] Dose-dependent effect | RAW264.7 [36] Dose-dependent effect | HEK293 [37] | THP-1 [38] Dose-dependent effect | THP-1 [39] Dose-dependent effect | HEK293 [40] Dose-dependent effect | RAW264.7 [41] | THP-1 [42] Dose-dependent effect
